# Measurements published in ChEMBL document CHEMBL1141164, “Design and synthesis of a series of melamine-based nitroheterocycles with activity against Trypanosomatid parasites” (J Med Chem, 2005).
# Columns and labels:
# [1] = system: Trypanosoma brucei brucei; test: In vitro inhibitory concentration against blood stream Trypanosoma brucei brucei AT1 knockout mutant with a non functional P2 transporter incubated for 72 h at 37 degree C; assay type: organism-based
# Outline: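 Bloodstream T. b. brucei trypomastigotes, wild type or P2 transporter knockout (TbAT1-/-), were tested side by side. Viability was read by Alamar Blue fluorescence and IC50 values were determined.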
# [2] = system: Trypanosoma brucei rhodesiense; test: Inhibitory concentration in vitro against blood stream Trypanosoma brucei rhodesiense incubated for 72 hr at 37 degree C; assay type: functional, organism-based
# Outline: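 T. b. rhodesiense STIB900 trypomastigotes, a 1982 human isolate from Tanzania, grown in minimum essential medium with 2-mercaptoethanol and 15% heat-inactivated horse serum. Drug dilutions 90 to 0.123 μg/mL, 72 h at 37 °C, 5% CO2.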
# Trypanosoma cruzi [3] = test: In vivo percent inhibition of compound at a dose of 50 mg/kg, i.p., for 5 doses in mice infected with Trypanosoma cruzi; conditions: ip
# Trypanosoma cruzi [4] = test: In vivo activity at a dose of 50 mg/kg, i.p., for 5 doses in mice infected with Trypanosoma cruzi, measured as survival days (control 13 days); conditions: route intraperitoneal
# Leishmania donovani = test: Inhibitory concentration in vitro against intracellular amastigotes of Leishmania donovani in mouse peritoneal macrophages incubated for 96 hr at […]; tox is toxic to macrophages
# L6 = test: Concentration causing cytotoxicity to 50% of L-6 rat skeletal myoblasts; assay type: functional, cell-based
# Outline: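 L-6 rat skeletal myoblasts run in the same Alamar Blue assay as the trypanosome screen. Serial dilutions spanning 90 to 0.123 μg/mL, 72 h at 37 °C under 5% CO2, then Alamar Blue for a further 2–4 h. Fluorescence read at ex 536/em 588 nm and expressed as % of control to give IC50.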
# Mus musculus [5] = test: In vivo antitrypanosomal activity at a dose of 4*20 mg/kg, i.p., in mice infected with Trypanosoma brucei brucei STIB 795 strain; 0/4; assay type: functional
# [6] = system: Trypanosoma brucei brucei; test: In vitro inhibitory concentration against blood stream Trypanosoma brucei brucei AT1 wild type incubated for 72 h at 37 degree C; assay type: functional, organism-based
# Outline: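 Wild-type T. b. brucei trypomastigotes, tested alongside the P2 knockout (TbAT1-/-). Alamar Blue viability assay used to derive IC50 values.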
# Trypanosoma cruzi [7] = test: In vitro inhibitory concentration against intracellular amastigotes of Trypanosoma cruzi in rat skeletal myoblasts incubated for 37 degree C for 4 days; assay type: functional, organism-based; conditions: 96 h
# Outline: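 L-6 myoblasts seeded at 2000 cells/well in RPMI 1640 with 10% FBS and 2 mM L-glutamine. After 24 h, 5000 T. cruzi Tulahuen C2C4 (LacZ) trypomastigotes added with serial drug dilution. Incubated 4 days at 37 °C in 5% CO2, then CPRG/Nonidet added.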
# Mus musculus [8] = test: In vivo antitrypanosomal activity at a dose of 4*20 mg/kg, i.p., in mice infected with Trypanosoma brucei brucei STIB 795 strain, measured as survival days (control 7 days); assay type: functional
smiles,measurement,setting,value
CN(C)c1nc(N)nc(N/N=C/c2ccc([N+](=O)[O-])o2)n1,IC50,[1],3.09 µM
same,IC50,[2],0.053 µM
same,inhibition in vivo at 50 mg/kg,Trypanosoma cruzi [3],45%
same,Survival,Trypanosoma cruzi [4],14 days
same,IC50,Leishmania donovani,Toxic
same,IC50,L6,110 µM
same,Cured/Infected,Mus musculus [5],0
same,IC50,[6],5.36 µM
same,IC50,Trypanosoma cruzi [7],0.29 µM
same,Survival,Mus musculus [8],18.3 days
